Here are results for 60 molecules from PubChem BioAssay AID552 (SRMLSC, 2006).

Out of some 20,000 compounds screened, about 10 (0.05%) were called active. This is one part of a sample in which actives are shown more often than they occur. A number with no mark means an inactive call. Cut-off read from the data, not from the text of the source: active = inhibition above about 40%; inactive = the rest. Where a SMILES comes first, the peptide text is derived from it. [ ]: non-standard residue; d: D form. ξ: configuration not given here. ξV = CC(C)C(N)C(=O)O

The test is described as follows: antibacterial activity on E. coli BW25113 – strain BW25113 wild type, absorbance readout, primary screen (AID 552).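 Note: bacteria exposed to compound for 20 hours at 37 °C.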 The conditions noted are these: E. coli BW25113 growth inhibition, OD600; at 10 µM; stronger effect = higher value. An outline of the steps: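 Material: bacterial strain in a whole-cell growth screen; Amount: inoculum from a 1:1000 dilution of a 1.5 h subculture; Buffer or medium: LB plus kanamycin 50 µg/mL; Dosing: one dose, 10 µM final; Times: compound exposure of 20 h at 37 °C; Measured by: absorbance at 615 nm as a measure of bacterial growth.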
For `Cc1cc(C)c2c(n1)nn1c(N3CCN(c4cccc(Cl)c4)CC3)cc(C)nc21`, the inhibition (in general, the change of the read-out against control, counted positive when it falls) is -4.02%.
For the molecule `Cc1nonc1NC(=O)c1ccccc1Br`, the inhibition is -2.2%.
Consider `O=C1CC(c2ccccc2)CC(O)=C1C=NCCN1CCOCC1` (stereo not given), for which the inhibition was 0.58%.
The same measure for `CN(C)CCNC(CC(=O)Nc1ccc(Cl)c(Cl)c1)C(=O)O` (stereo not given): -14.6%.
With `Cc1noc(C)c1CSc1nc2cc(S(=O)(=O)N3CCOCC3)ccc2o1` the figure was -3.26%; with `CC(C)NS(=O)(=O)c1ccc(OCC(=O)Nc2ccc3c(c2)OCCO3)cc1`, -17.1%.
`CCc1ccccc1NC(=O)CSc1nnc([C@@H](NC(=O)OC(C)(C)C)C(C)CC)o1` (stereo not given in full): the inhibition is -15.5%.
With `CC1CC(C)CN(CC(=O)Nc2ccc(S(N)(=O)=O)cc2)C1` (stereo not given) the figure was 0.613%; with `CCOc1ccc(Cn2nnc(C(=O)Nc3ccc(OC)cc3OC)c2N)cc1`, 1.62%; with `CCc1cc(Br)ccc1NC(=O)C1CCCO1` (stereo not given), -16.5%.
With `CCC(C)n1[nH]c(=O)c2c(C)cc(C)nc21` (stereo not given), the inhibition is 5.71%.
With `Cc1ccc(SCCN2C(=O)NC(C)(C)C2=O)cc1` the figure was 4.35%; with `Cc1occc1C(=O)Nc1nnc(C2CCCCC2)s1`, 0.21%; with `CN(C)[C@@H]1C(=O)C(C(N)=O)=C(O)[C@@]2(O)C(=O)C3=C(O)c4c(O)ccc(Cl)c4[C@@H](O)[C@H]3C[C@@H]12`, 43.4% (active).
With `CC(=O)N1C(=O)C2(Nc3ccccc3N2)c2ccccc21` the figure was 7.24%; with `CCOC(=O)n1c(SCC(=O)N(CC)CC)nc2ccccc21`, -3.3%.
For the molecule `CC(=O)Nc1ccc(S(=O)(=O)Nc2cccc(NC(=O)C(C)(C)C)c2)cc1`, the inhibition is -16.1%.
With `CS(=O)(=O)N(CC(=O)N1CCOCC1)c1ccc2c3c(cccc13)CC2` the figure was -16.3%.
Take `COCCn1c(CN(Cc2ccccc2)Cc2ccccc2)nc2c1c(=O)n(C)c(=O)n2C`: the inhibition is 12.3%.
As for `CC1=C(C(=O)OC2CCCCC2)C(c2cccnc2)n2ncnc2N1` (stereo not given), the inhibition is -3.82%.
As for `Cc1cccc(C(=O)Nc2ccc(CC(=O)O)cc2)c1`, the inhibition is -0.63%.
With `COC(=O)Nc1c(C)n(C)n(-c2ccccc2)c1=O` the figure was -2.62%; with `CC(C(=O)N1CCOCC1)N1c2cccc3cccc(c23)S1(=O)=O` (stereo not given), -6.66%; with `C=CCNC(=O)CSc1nc2sc(C)c(C)c2c(=O)[nH]1`, -0.815%.
The same measure for `CN(C)S(=O)(=O)c1ccc(Oc2ccc(S(=O)(=O)N(C)C)cc2)cc1`: 7.29%; for `COc1cc(C2C(C#N)=C(C)NC3=C2C(=O)CC(C)(C)C3)ccc1O` (stereo not given): 5.23%.
With `C=CCn1c(SCc2nnc(-c3ccccc3)o2)nnc1C(O)c1ccccc1` (stereo not given) the figure was -17.5%; with `CCCCN(CC)CCCNC(=O)CS(=O)(=O)Cc1nc(-c2cccc(OC)c2)oc1C`, 4.26%.
For `COC(=O)Cc1c(C)c2ccc(OCC(=O)NCc3ccc4c(c3)OCO4)cc2oc1=O`, the inhibition was -21.1%.
The same measure for `COc1ccccc1NC1=NC2(CCCC2)N=C(N)N1`: 5.8%; for `CCCCn1c(CN2CCN(CCO)CC2)nc2ccccc21`: -3.29%; for `Cc1ccc(S(=O)(=O)N(C)CC(=O)NC2CCCC2)cc1`: -2.1%.
With `O=C(CSc1nnc(-c2cccs2)n1-c1ccccc1)NCc1ccco1` the figure was -20.9%; with `O=C(OCc1ccccc1F)c1ccc2c(c1)OCCO2`, 6.06%; with `O=C(CS(=O)(=O)Cc1ccccc1)Nc1cccnc1`, 6.45%.
On to `CC(=O)NC(C(=O)NCC(N)=O)C(C)C` (stereo not given) (Ac-[ξV]-Gly-NH2), for which the inhibition is 7.41%.
With `CC(=O)Nc1ccc(S(=O)(=O)Nc2nc3n(n2)C(c2ccccc2)CC(=O)N3)cc1` (stereo not given) the figure was -1.04%; with `Cc1cc(C)c(C#N)c(SCc2[nH]nc3c2C(c2ccccc2)C(C#N)=C(N)O3)n1` (stereo not given), -3.73%.
As for `O=C(O)C1CC=C(Cl)CC1C(=O)NCc1ccccc1` (stereo not given), the inhibition is -2.5%.
The same measure for `N#CC1=C(N)C(C#N)(C#N)[C@H](c2ccsc2)[C@H]2COCC=C12`: -0.035%.
The same measure for `O=C(NCCc1ccccn1)c1ccc(COc2ccccc2)o1`: 15%.
`O=C(Nc1ccccc1)N(Cc1cccnc1)Cc1ccco1`: the inhibition was -3.67%.
As for `CC(C)COC(=O)C1C2C=CC3(CN(C(C)c4ccc(Br)cc4)C(=O)C13)O2` (stereo not given), the inhibition was 15.3%.
The same measure for `CN1C(C)(C)CC(NC(=O)CCC(=O)NC2CC(C)(C)N(C)C(C)(C)C2)CC1(C)C`: -21%.
With `Cc1cc(=O)n(C)c(=O)n1CCCNc1ccccc1` the figure was 8.62%; with `CCOC(=O)CSc1nnc(-c2ccncc2)o1`, -0.95%; with `COc1ccc(S(=O)(=O)N2CCCC2)c(C)c1C`, -7.21%.
In the case of `Cc1ccc(S(=O)(=O)NCc2nc3ccccc3c(=O)n2N)cc1`, the inhibition was -21.5%.
Consider `COC(=O)C(C)N(C#N)c1nc(C)nc(C)n1` (stereo not given), for which the inhibition is -24.9%.
With `Cc1cc(NC(=O)Cn2nc(C(F)(F)F)c3c2CCCC3)no1` the figure was -16.9%; with `Cc1cc(C(F)(F)F)nn1CC(=O)N1CCCC1`, 3.35%; with `CC(C)C[C@H](NC(=O)[C@@H]1O[C@H]1C(=O)O)C(=O)NCCCCN=C(N)N`, -3.4%.
Take `CCOC(=O)N1CCC(O)(c2cc(C)c(C)cc2C)CC1`: the inhibition was 2.31%.
Turning to `COC(=O)c1ccc(Oc2nc(Nc3ccc(F)cc3)nc(N3CCCC3)n2)cc1`, the inhibition was -16.9%.
With `COCCCN1C(=O)C(=O)/C(=C(/O)c2ccc3c(c2)CC(C)O3)C1c1cccnc1` (stereo not given) the figure was -17.6%; with `COC(=O)CN(c1nc(C)c(Cl)c(OC)n1)S(=O)(=O)c1ccc(C)cc1`, -1.76%; with `Cc1cc(C)n(C(=O)c2ccc(S(=O)(=O)N3CCCC3)cc2)n1`, -20.2%.
`CCn1c(SCC(=O)Nc2nccs2)nnc1-c1ccncc1`: the inhibition was -9.46%.
With `CCOC(=O)c1c(N)c(C#N)nn1-c1ccccc1C(=O)OC` the figure was -8.34%; with `CCCn1c(C(O)c2cc(OC)ccc2OC)nc2ccccc21` (stereo not given), -24.6%.
